Reference: ChEMBL document CHEMBL1150066, “Cytotoxic activity of tetraprenylphenols related to suillin, an antitumor principle from Suillus granulatus” (J Nat Prod, 1992)
Values after ≈ are worked out from the molar mass of the structure shown.

Columns and labels:
Format in all cases: functional, cell-based
[1] = Cytotoxicity against human NSCLC-N6 cells after 72 hrs by MTT assay; conditions: NSCLC-N6, 72 h
In short: (§1)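 Cells per well: NSCLC-N6 0.2×10^5, KB 0.1×10^5, P388 0.05×10^5, in RPMI 1640 with 5% fetal calf serum, penicillin/streptomycin and 2 mM glutamine. Test solution added at decreasing concentrations in duplicate wells, then 72 h at 37° in 5% CO2. MTT added for 4 h, formazan dissolved in […], A570 read. IC50 taken from the dose/effect curve relative to controls.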

P388 [2] = experiment: Cytotoxicity against mouse P388 cells after 72 hrs by MTT assay; conditions: P388, 72 h; in short: as §1
KB [3] = experiment: Cytotoxicity against human KB cells at 10 ug/ml after 72 hrs by MTT assay
KB [4] = experiment: Cytotoxicity against human KB cells after 72 hrs by MTT assay; in short: as §1
KB [5] = experiment: Cytotoxicity against human KB cells at 5 ug/ml after 72 hrs by MTT assay
[6] = Cytotoxicity against human NSCLC-N6 cells at 5 ug/ml after 72 hrs by MTT assay
P388 [7] = experiment: Cytotoxicity against mouse P388 cells at 5 ug/ml after 72 hrs by MTT assay

| Compound | IC50 [1] [µg/mL] | IC50 (P388 [2]) [µg/mL] | IC50 (KB [3]) | IC50 (KB [4]) [µg/mL] | IC50 (KB [5]) | IC50 [6] | IC50 (P388 [7]) |
| --- | --- | --- | --- | --- | --- | --- | --- |
| COc1ccc(OC)c(OC)c1C/C=C(\C)CC/C=C(\C)CC/C=C(\C)CCC=C(C)C | > 10 | > 10 | Not Active | – | – | – | – |
| CC(=O)Oc1ccc2c(c1OC(C)=O)C=CC(C)(CC/C=C(\C)CC/C=C(\C)CCC=C(C)C)O2 (configuration not stated) | 0.7 (≈ 1.46 µM) | 0.3 (≈ 0.624 µM) | – | 1 (≈ 2.08 µM) | – | – | – |
| CC(=O)Oc1ccc2c(c1OC(C)=O)CCC(C)(CCCC(C)CCCC(C)CCCC(C)C)O2 (configuration not stated) | 0.9 (≈ 1.84 µM) | 0.7 (≈ 1.43 µM) | – | 1.1 (≈ 2.25 µM) | – | – | – |
| CC(=O)Oc1cc(C/C=C(\C)CC/C=C(\C)CC/C=C(\C)CCC=C(C)C)c(OC(C)=O)c(OC(C)=O)c1 | 0.8 (≈ 1.52 µM) | 0.4 (≈ 0.762 µM) | – | 0.9 (≈ 1.72 µM) | – | – | – |
| CC(=O)Oc1ccc(O)c(O)c1CCC(C)CCCC(C)CCCC(C)CCCC(C)C (configuration not stated) | 4.5 (≈ 10 µM) | 8.2 (≈ 18.3 µM) | – | 6.3 (≈ 14 µM) | – | – | – |
| CC(=O)Oc1ccc(OC(C)=O)c(OC(C)=O)c1CCC(C)CCCC(C)CCCC(C)CCCC(C)C (configuration not stated) | 9 (≈ 16.9 µM) | > 16.6 | – | > 10 | – | – | – |
| COc1ccc(OC(C)=O)c(C/C=C(\C)CC/C=C(\C)CC/C=C(\C)CCC=C(C)C)c1OC | 5.8 (≈ 12.4 µM) | 3.7 (≈ 7.89 µM) | – | 7.5 (≈ 16 µM) | – | – | – |
| CC(=O)Oc1c(O)ccc(O)c1C/C=C(\C)CC/C=C(\C)CC/C=C(\C)CCC=C(C)C | 2.9 (≈ 6.58 µM) | 0.9 (≈ 2.04 µM) | – | 2.5 (≈ 5.67 µM) | – | – | – |
| CC(=O)Oc1ccc(OC(C)=O)c(OC(C)=O)c1C/C=C(\C)CC/C=C(\C)CC/C=C(\C)CCC=C(C)C | 1.9 (≈ 3.62 µM) | 5 (≈ 9.53 µM) | – | 2 (≈ 3.81 µM) | – | – | – |
| COc1c(O)cc(O)cc1C/C=C(\C)CC/C=C(\C)CC/C=C(\C)CCC=C(C)C | 2.2 (≈ 5.33 µM) | 2.1 (≈ 5.09 µM) | – | 5 (≈ 12.1 µM) | – | – | – |
| CC(=O)Oc1c(O)cc(O)cc1C/C=C(\C)CC/C=C(\C)CC/C=C(\C)CCC=C(C)C | 2.3 (≈ 5.22 µM) | 2.3 (≈ 5.22 µM) | – | – | Not Active | – | – |
| COc1ccc(O)c(O)c1C/C=C(\C)CC/C=C(\C)CC/C=C(\C)CCC=C(C)C | > 5 | 2.8 (≈ 6.79 µM) | – | – | Not Active | – | – |
| CC(C)=CCC/C(C)=C/CC/C(C)=C/CCC1(C)C=Cc2c(ccc(O)c2O)O1 (configuration not stated) | – | – | – | – | Not Active | Not Active | Not Active |
| CC(=O)Oc1ccc(O)c(O)c1C/C=C(\C)CC/C=C(\C)CC/C=C(\C)CCC=C(C)C [TETRAPRENYLPHENOLSUILLIN] | 1 (≈ 2.27 µM) | 0.8 (≈ 1.82 µM) | – | 0.7 (≈ 1.59 µM) | – | – | – |
